Consider nine compounds from ChEMBL document CHEMBL4368889, “Synthesis and evaluation of novel purple acid phosphatase inhibitors” (Medchemcomm, 2019).

Experiment [1] addresses T1, Fe(3+)-Zn(2+) purple acid phosphatase (Phaseolus vulgaris) (UniProt P80366).
T1 sequence (whole entry): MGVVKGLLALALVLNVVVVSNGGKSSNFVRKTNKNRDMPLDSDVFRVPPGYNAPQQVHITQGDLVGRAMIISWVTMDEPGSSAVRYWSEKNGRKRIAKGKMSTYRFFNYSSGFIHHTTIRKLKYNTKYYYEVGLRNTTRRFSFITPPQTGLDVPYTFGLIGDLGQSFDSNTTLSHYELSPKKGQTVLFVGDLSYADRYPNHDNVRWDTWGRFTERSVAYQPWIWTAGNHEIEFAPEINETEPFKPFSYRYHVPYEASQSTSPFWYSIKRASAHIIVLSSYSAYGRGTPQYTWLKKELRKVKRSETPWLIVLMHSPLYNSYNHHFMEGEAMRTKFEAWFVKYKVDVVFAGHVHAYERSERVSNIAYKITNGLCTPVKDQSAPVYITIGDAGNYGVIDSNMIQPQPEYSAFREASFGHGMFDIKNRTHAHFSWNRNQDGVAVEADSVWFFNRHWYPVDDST
Nature of the experiment: Uncompetitive inhibition of red kidney bean PAP using pNPP as substrate by UV-vis spectrophotometric analysis. Summed up: (§1)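 Red kidney bean (Phaseolus vulgaris) PAP purified from the beans and used at 7.4 nM. Assays ran at pH 4.9 in 0.1 M sodium acetate with 25% DMSO, at 25 °C. Substrate was pNPP at 1, 3, 5, 7.5, 10 and 12.5 mM, with inhibitor at 50–300 μM. Product formation was read at 405 nm. Kic and Kiuc came from non-linear regression to the general inhibition equation.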

The species entered for the next experiment is Sus scrofa. Nature of the experiment: Uncompetitive inhibition of fully reduced pig PAP using pNPP as substrate by UV-vis spectrophotometric analysis. Summed up:
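Pig PAP purified from the uterine fluid of a pregnant sow. Assays ran at pH 4.9 in 0.1 M sodium acetate with 25% DMSO, at 25 °C. pNPP was 1–12.5 mM (six levels) and inhibitor 50–300 μM. Rates were read at 405 nm. Kiuc came from a general inhibition equation fit.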

For experiment [2], the target named is T2, Fe(3+)-Zn(2+) purple acid phosphatase (Phaseolus vulgaris, UniProt P80366).
T2 sequence (P80366 whole entry): T1 sequence (whole entry)
Nature of the experiment: Inhibition of red kidney bean PAP. Summed up:
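PAP purified from Phaseolus vulgaris beans, used at 7.4 nM in 0.1 M sodium acetate pH 4.9 with 25% DMSO at 25 °C. pNPP substrate at 1, 3, 5, 7.5, 10 and 12.5 mM, inhibitor 50–300 μM. Product formation read at 405 nm. Kic and Kiuc came from a non-linear regression to the general inhibition equation.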

Experiment [3] can be described thus: Inhibition of pig PAP. Set-up: species or system Sus scrofa.
Experiment [4] deals with T1, Fe(3+)-Zn(2+) purple acid phosphatase (Phaseolus vulgaris). Nature of the experiment: Competitive inhibition of red kidney bean PAP using pNPP as substrate by UV-vis spectrophotometric analysis. Summed up: as §1

Regarding `O=C(O)c1cn(Cc2ccccc2)nn1`, the Kiuc in experiment [1] amounted to 963 µM; in the experiment listed under Sus scrofa, 23 µM. Take `CC(=O)c1sc(C)nc1-c1ccc(C)cc1`: the values for the Ki in experiment [2] and in experiment [3] were 340 µM and 42 µM, respectively. `O=C(O)c1cn(Cc2ccc(Cl)cc2)nn1` returned a Kic in experiment [4] of 1070 µM. Further, the Kiuc in the experiment filed under Sus scrofa came to 103 µM. For the compound VANADATE ION, the values for the Ki in experiment [2] and in experiment [3] were 30 µM and 40 µM, respectively. Consider `O=C(O)c1cn(Cc2cccc3ccccc23)nn1`, for which, in experiment [4], the Kic amounted to 2280 µM. This compound registered a Kiuc in the experiment filed under Sus scrofa of 184 µM. For the compound `O=P(O)(O)O` [PHOSPHORIC ACID], the inhibitory constant (Ki) in experiment [2] and in experiment [3] was 2000 µM in each case. Turning to `Cc1ccc(Cn2cc(C(=O)O)nn2)cc1`, the Kic in experiment [4] is 951 µM. In the experiment listed under Sus scrofa, this compound yielded a Kiuc of 76 µM. As for `COc1ccc(Cn2cc(C(=O)O)nn2)cc1`, in the experiment filed under Sus scrofa, the Kiuc amounted to 48 µM. `O=C(O)c1cn(Cc2ccccc2Cl)nn1` had a Kic in experiment [4] of 438 µM. This compound also showed a Kiuc in the experiment filed under Sus scrofa of 276 µM.
